Screening data as filed in PubChem BioAssay.
HSP90 inh – HSP90 refolding inhibition in rabbit reticulocyte lysate; luciferase refolding luminescence, 3 h; AID 1789; actives 0.91% (n = 290,000); inhibition, % at 5.6 µM;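 active = inhibition above the screen-wide mean plus 3 SD, computed separately per campaign, cut at about 16% in these data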;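 note: 0% = DMSO wells and 100% = 60 µM geldanamycin wells; inhibitors lower the luminescence because luciferase stays unfolded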
C8 TRAIL sens – sensitizes caspase-8 expressing cells to TRAIL | NB7+C8 cells + TRAIL, ATPlite viability luminescence | inhibition (viability loss, TRAIL sensitization), % at 10 µM | actives 1% (n = 360,000) | AID 624354;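 active = compounds causing at least 50% loss of cell viability in the single-dose screen, relative to plate controls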
PPC-1+TRAIL kill – kills PPC-1 cancer cells in the presence of TRAIL; PPC-1 cells + TRAIL, ATPLite viability luminescence; cell killing (% activity), % at 4 µM or 5 µM; actives 0.41% (n = 220,000);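 active = cell killing above 50% in the first pass at 4 µM, then a duplicate retest at 5 µM averaging 50% or more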;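 note: plate controls were cells with TRAIL plus DMSO for no effect and medium-only wells lacking cells for full effect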
FLuc act counter – affects firefly luciferase, flagging false hits in luciferase stimulation screens. P08659. ATPlite luciferase biochemical, luminescence, 10 min; 0 = ATP-free wells, 1 = DMSO control. activation factor at 10 µM. 200,000 tested, under 10 active;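 active = luciferase activation factor, scaled between plate controls, of at least 2 with compound at 10 µM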
Target sequence (P08659 whole entry, looked up): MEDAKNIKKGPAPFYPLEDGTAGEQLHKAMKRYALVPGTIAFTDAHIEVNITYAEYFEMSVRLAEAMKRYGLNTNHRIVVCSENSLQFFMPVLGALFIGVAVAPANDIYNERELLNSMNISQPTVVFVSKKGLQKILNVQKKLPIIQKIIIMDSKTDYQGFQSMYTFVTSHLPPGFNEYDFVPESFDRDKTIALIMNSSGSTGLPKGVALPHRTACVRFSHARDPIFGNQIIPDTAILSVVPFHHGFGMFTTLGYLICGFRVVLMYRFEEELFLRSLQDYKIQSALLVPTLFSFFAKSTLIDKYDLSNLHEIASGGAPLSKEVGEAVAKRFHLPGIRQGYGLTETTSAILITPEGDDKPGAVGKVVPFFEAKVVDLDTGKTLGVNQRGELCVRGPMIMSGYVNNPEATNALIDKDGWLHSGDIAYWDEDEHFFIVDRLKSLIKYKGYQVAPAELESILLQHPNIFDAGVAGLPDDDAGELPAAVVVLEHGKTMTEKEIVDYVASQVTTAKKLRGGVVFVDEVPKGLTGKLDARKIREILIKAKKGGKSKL
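assay system = Luciferase/luciferin detection reagent, cell-free biochemical luciferase assay | also added = ATP substrate | times = 10 min post-reagent at room temperature | measured by = luminescence from luciferase reaction | measure = luciferase activation, seen as luminescence increase over controls | benchmarks = low control with PBS replacing ATP, high control enzyme plus ATP without compound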
FLuc inhib CS – inhibits firefly luciferase, flagging false hits in luciferase inhibition screens; actives 1.5% (n = 200,000); ATPLite firefly luciferase biochemical luminescence, 10 min; AID 1006; inhibition, % at 10 µM;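 active = inhibition above about 50% when tested at 10 µM, limit read from the data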
* hit, by the source's call; nt = not tested or not shown. Rows were chosen to be rich in hits. Some 2% of all compounds tested hit in one or more screens of this group.

SMILES	HSP90 inh	C8 TRAIL sens	PPC-1+TRAIL kill	FLuc act counter	FLuc inhib CS
CCC[C@@H](CN[C@@H](CNC)C(C)C)NCCCCc1ccccc1	-2.1	4.5	nt	nt	nt
COc1ccc(-c2nc3ccccc3o2)cc1OC	-0.4	7.5	nt	nt	nt
O=S1(=O)C=C(Sc2nnc(-c3ccccc3)o2)c2ccccc21	-3.6	73.1*	21.3	1	1.9
COn1c(SCc2ccccc2)nc2ccccc2c1=O	-2.1	68.9*	14.1	1	-0.3
CC(C)(C)OC(=O)[C@H](Cc1ccccc1)NC(=O)c1[nH]cnc1C(=O)Nc1ccccc1F	nt	62.0*	nt	nt	nt
COC(=O)[C@]1(Cc2ccccc2)N[C@H](c2ccc(-c3ccc(F)cc3)cc2)[C@@H]2C(=O)N(C)C(=O)[C@@H]21	nt	13.1	nt	nt	nt
CCCOc1ccc(CCCN=C(N)N)cc1Cl	5.9	38.7	9.6	nt	nt
COc1ccc(C=O)c(-c2c(-c3ccccc3OC)sc3ccccc23)c1	nt	5.0	nt	nt	nt
COc1ccc(-c2nc(CSCC(=O)NC3CCCC3)c(C)o2)cc1OC	2.0	-1.4	nt	nt	nt
COc1cccc(C2N=C(c3ccccc3C)NO2)c1OC (stereo not drawn)	3.1	16.7	nt	nt	nt
Cn1c(N)c(C(=O)COC(=O)c2ccccc2C(=O)c2ccc(Cl)c([N+](=O)[O-])c2)c(=O)n(C)c1=O	nt	92.3*	nt	nt	nt
Clc1cccc(N/N=C/c2ccc(N3CCOCC3)cc2)c1	-1.2	-5.3	6.1	1.1	-5.0
O=C(Nc1nc2ccccc2[nH]1)c1ccccc1O	9.9	48.8*	nt	nt	nt
CCOc1ccc(/C=C\C(C)=N\O)cc1	0.2	33.5	34.4	0.3	69.0*
CCOc1ccc(N=Nc2c(C)noc2C)cc1	1.4	-5.1	19.8	1	-0.9
COc1cc(C(=O)Nc2ccccn2)cc(OC)c1OC	2.7	-1.4	35.6	1.1	-8.1
Cc1ccc(-c2nn3c(C)nnc3s2)cc1NC(=O)c1ccc(-c2ccc(Cl)cc2Cl)o1	2.2	60.1*	-15.1	1	4.2
c1ccc(CNc2ncnc3c2cnn3-c2ccccc2)cc1	-0.6	14.4	-7.2	1	-3.7
CCOC(=O)c1cc(-c2ccc(OC)cc2OC)nn1-c1ccc(C(=O)O)cc1	-1.1	-7.3	15.5	1	-3.1
O=C(COC(=O)C1CCN(c2ccc(C(F)(F)F)cn2)CC1)Nc1ncc(Cl)cc1Cl	nt	1.1	nt	nt	nt
CC(C)n1cc(CN2CCC(C(=O)Nc3cccc(-c4cscn4)c3)CC2)cn1	1.5	-7.2	nt	nt	nt
COc1ccc(NC(=O)/C(C#N)=C/c2ccc(-c3ccc(Cl)c(C(=O)O)c3)o2)cc1	-2.9	60.2*	nt	nt	nt
CC(C)[C@H](NC(=O)c1ccco1)C(=O)N(C)Cc1c(F)cccc1Cl	-3.0	-6.9	nt	nt	nt
O=c1c2ccccc2cnn1CCOc1ccccc1	68.3*	37.9	43.0	0.2	82.9*
O=C(N/N=C/c1ccccc1O)c1cccc(C(F)(F)F)c1	3.5	20.9	52.5*	1	-2.0
SMILES	HSP90 inh	C8 TRAIL sens	PPC-1+TRAIL kill	FLuc act counter	FLuc inhib CS
O=C(C[C@H]1C/C=C\C[C@H](NC(=O)OCC2c3ccccc3-c3ccccc32)C(=O)OC[C@H](Cc2ccccc2)NC1=O)N[C@H](CO)Cc1ccccc1	nt	63.5*	nt	nt	nt
COc1cccc(C(=O)Nc2cc(C)on2)c1	nt	26.2	nt	nt	nt
O=C(O)COc1ccc(/C=N/NC(=O)Cc2ccc(Cl)cc2)cc1	-0.4	-6.9	6.7	nt	nt
Cc1ccc(-c2nc3ccccc3[nH]2)s1	5.8	55.9*	47.1	0.4	60.7*
O=C(Nc1ccc2cn[nH]c2c1)c1ccccc1F	0.7	21.7	15.6	0.5	52.9*
O=c1cc(CN2CCN(c3ccccc3)CC2)c2ccccc2o1	nt	8.7	nt	nt	nt
N/C(=N\OC(=O)CCCc1ccccc1)c1cccnc1	-4.7	-11.0	-3.4	0.5	50.2*
Nc1nc2ccc(-c3nc4ccccc4o3)cc2s1	-3.5	28.4	41.5	0.4	58.4*
COc1cccc(C(=O)Nc2nnc(SCC(=O)NC3CC3)s2)c1	6.1	43.7	nt	nt	nt
COc1ccc(CNc2nc3nc(C)cc(C)n3n2)cc1	-1.8	-0.5	1.2	1	2.7
c1ccc2oc(-c3ccc4nc[nH]c4c3)nc2c1	6.1	36.8	24.2	0.3	67.9*
CCOC(=O)c1ccc(NC(=O)[C@@H]2CCC(=O)N2C2OC(=O)c3c2ccc(OC)c3OC)cc1 (stereo partly drawn)	nt	-14.7	nt	nt	nt
COc1ccccc1CNS(=O)(=O)c1cc(C(=O)N(C)Cc2cccnc2)c(Cl)cc1Cl	nt	-6.8	nt	nt	nt
O=C(NC(c1ccc(-c2ccccc2)cc1)c1cnccn1)C1CCN(Cc2cccc(C(F)(F)F)c2)CC1 (stereo not drawn)	nt	19.2	nt	nt	nt
Oc1ccccc1-c1cc(-c2ccccc2)no1	-0.5	44.6*	16.7	0.5	50.8*
Cc1ccc(C(=O)Nc2ncc3c(n2)CC(c2ccco2)CC3=O)cc1 (stereo not drawn)	4.0	9.8	30.8	0.9	13.0
COc1ccc(/C(N)=N/OC(=O)c2ccc3ccccc3c2)cc1OC	nt	95.7*	nt	nt	nt
O=C(Nc1ccccc1C(=O)N1CCCCC1)c1cccc(S(=O)(=O)N2CCOCC2)c1	-0.7	-6.8	13.5	1	-0.4
COc1cc(OC)cc(C(=O)Nc2nc3ccccc3[nH]2)c1	-4.1	52.6*	21.6	0.7	31.4
CS(=O)(=O)c1nc(-c2ccccc2)cc(C(F)(F)F)n1	0.9	59.0*	-1.5	1.1	-6.1
N/C(=N\OC(=O)c1cccc2ccccc12)c1cccnc1	2.0	6.3	18.3	0.7	34.2
Cc1ccc(C(=O)NNC(=O)c2ccco2)cc1	1.4	26.8	25.2	0.4	57.3*
CCOC(=O)N1CCC(NC(=O)c2cc(COc3c(C)cccc3C)on2)CC1	-6.0	14.3	nt	nt	nt
CCOC(=O)C1C(=O)CC(C)(O)C(C(=O)OCC)C1c1ccc(N(CC)CC)cc1 (stereo not drawn)	-2.1	-3.3	13.2	1.1	-5.3
Clc1ccc(-c2nnc(SCc3nc4ccccc4[nH]3)o2)c(Cl)c1	-0.1	-3.7	20.3	1	-4.8
SMILES	HSP90 inh	C8 TRAIL sens	PPC-1+TRAIL kill	FLuc act counter	FLuc inhib CS
CCOC(=O)CNC(=O)CN1CCC(c2nc3ccccc3[nH]2)CC1	-1.3	-5.0	nt	nt	nt
CCC[C@@H](CNC)NC[C@H](Cc1ccccc1)NCCCCc1ccccc1	-1.9	33.7	nt	nt	nt
C=CCNC(=O)c1ccc(NC(=O)C2=CSCCO2)cc1	16.7*	9.8	nt	nt	nt
CCNC(=O)CC1C(=O)N(CC)C(=S)N1NC(=O)c1ccccc1 (stereo not drawn)	-0.7	-6.3	20.0	nt	nt
O=[N+]([O-])c1c(Nc2ccc(O)cc2)cc(Cl)c2nonc12	2.8	95.8*	nt	nt	nt
CCCn1nc(NS(=O)(=O)c2cccc3nonc23)c2cc3ccccc3nc21	-1.8	0.1	nt	nt	nt
S=C(c1ccc(-c2cccc(Cl)c2)o1)N1CCCCC1	0.4	5.5	-3.7	0.5	53.6*
CC(/C=N/NC(=O)c1cccs1)=C\c1ccco1	0.4	2.2	19.2	0.4	56.7*
